The results in this text go back to ChEMBL document CHEMBL1142792, “Structure-activity relationship studies of salubrinal lead to its active biotinylated derivative” (Bioorg Med Chem Lett, 2005).

A word on the EC50: it is the concentration giving half of the maximal effect. High values mean a need for much substance, low ones an effect from little substance.

Format in all cases: functional, cell-based
Assay [1] relates to PC-12. In words: Cytoprotective activity on rat tunicamycin treated rat pheochromocytoma cell line PC12 from apoptosis induced by Endoplasmic reticulum stress; TX=Toxic. An outline of the steps: (§1)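 PC12 cells exposed to tunicamycin (ER-stress inducer) together with graded compound doses for 37 h; viability read as cellular ATP content. Positive control: zVAD.fmk 100 µM. EC50 taken as concentration giving half-maximal rescue from cell death relative to the Tm-only control.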

Assay [2] concerns PC-12. Nature of the assay: Cytoprotective activity on rat tunicamycin treated rat pheochromocytoma cell line PC12 from apoptosis induced by Endoplasmic reticulum stress. An outline of the steps: as §1
Assay [3] has as its system PC-12. Nature of the assay: Cytoprotective activity on rat tunicamycin treated rat pheochromocytoma cell line PC12 from apoptosis induced by Endoplasmic reticulum stress; NA = Not active upto 100 uM. An outline of the steps: as §1

For `O=C(/C=C/c1ccccc1)NNC(=S)Nc1ccccn1`, the EC50 result in assay [1] is “Toxic”.
Take `O=C(CCc1ccccc1)NC(NC(=S)Nc1ccccn1)C(Cl)(Cl)Cl` (stereo unspecified): a half-maximal effect in assay [2] (EC50) was put at 33 µM.
On the same count and under the same terms, the same measure for `O=C(/C=C/c1ccccc1C(F)(F)F)NC(/N=C(\S)Nc1ccccn1)C(Cl)(Cl)Cl` (stereo unspecified): 38 µM.
On the same count and under the same terms, the same measure for `O=C(/C=C/c1ccccc1Cl)NC(NC(=S)Nc1ccccn1)C(Cl)(Cl)Cl` (stereo unspecified): 40 µM.
Consider `O=C(/C=C/c1ccccc1)NC(CO)/N=C(\S)Nc1ccccn1` (stereo unspecified), for which the EC50 result in assay [3] is recorded as “Not Active”.
`CCCC/N=C(\S)NC(NC(=O)/C=C/c1ccccc1)C(Cl)(Cl)Cl` (stereo unspecified): the EC50 in assay [2] was 24 µM.
As for `CCOC(=O)C(/N=C(\S)Nc1ccccn1)NC(=O)/C=C/c1ccccc1` (stereo unspecified), in assay [3], the EC50 entry was “Not Active”.
For `CCCCOc1ccc(/C=C/C(=O)NC(/N=C(\S)Nc2ccccn2)C(Cl)(Cl)Cl)cc1` (stereo unspecified), in assay [3], the EC50 entry is “Not Active”.
Turning to `CC(C)=CC(=O)NC(/N=C(\S)Nc1ccccn1)C(Cl)(Cl)Cl` (stereo unspecified), the EC50 entry in assay [3] is on record as “Not Active”.
Regarding `O=C(/C=C/c1ccccc1)NC(NC(=S)NC(=O)c1ccccc1)C(Cl)(Cl)Cl` (stereo unspecified), the half-maximal effective concentration (EC50) in assay [2] was over 100 µM.
Regarding `O=C(NC(NC(=S)Nc1ccccn1)C(Cl)(Cl)Cl)c1ccccc1` (stereo unspecified), the EC50 entry in assay [3] is “Not Active”.
For `O=C(/C=C/c1ccc([N+](=O)[O-])cc1)NC(/N=C(\S)Nc1ccccn1)C(Cl)(Cl)Cl` (stereo unspecified), in assay [2], it took 28 µM to reach a half-maximal effect (EC50).
In turn, `Nc1ccc(/C=C/C(=O)NC(/N=C(\S)Nc2ccccn2)C(Cl)(Cl)Cl)cc1` (stereo unspecified) returned an EC50 in assay [2] of 56 µM.
As to `O=C(/C=C/c1ccccc1)NCCNC(=S)Nc1ccccn1`, the EC50 result in assay [1] is reported as “Toxic”.
Consider `O=C(/C=C/c1ccc(F)cc1F)NC(/N=C(\S)Nc1ccccn1)C(Cl)(Cl)Cl` (stereo unspecified), for which, in assay [2], a half-maximal effect (EC50) was put at 72 µM.
For `O=C(/C=C/c1ccccc1)NC(/N=C(\S)Nc1ccccn1)C(F)(F)F` (stereo unspecified), the EC50 entry in assay [1] is “Toxic”.
Consider `O=C(/C=C/c1cccs1)NC(NC(=S)Nc1ccccn1)C(Cl)(Cl)Cl` (stereo unspecified), for which the EC50 in assay [2] was found to be 41 µM.
On to `O=C(/C=C/C1CCCCC1)NC(NC(=S)Nc1ccccn1)C(Cl)(Cl)Cl` (stereo unspecified), for which the response in assay [2] was half-maximal at 29 µM (EC50).
Consider `O=C(/C=C/c1cccnc1)NC(NC(=S)Nc1ccccn1)C(Cl)(Cl)Cl` (stereo unspecified), for which the 50% effective concentration (EC50) in assay [2] came to 30 µM.
`O=C(/C=C/c1ccccc1)NC(NC(=S)Nc1ccccn1)C(Cl)(Cl)Cl` (stereo unspecified) returned an EC50 in assay [2] of 40 µM.
For the compound `O=C(/C=C/c1ccccc1)NC(NC(=S)Nc1cnc2ccccc2c1)C(Cl)(Cl)Cl` (stereo unspecified), in assay [3], the EC50 result is “Not Active”.
In assay [2], `O=C(/C=C/c1ccccc1)NC(NC(=S)Nc1ccccn1)C(Cl)Cl` (stereo unspecified) registered an EC50 of 75 µM.
Take `O=C(/C=C/c1ccc(Br)cc1)NC(NC(=S)Nc1ccccn1)C(Cl)(Cl)Cl` (stereo unspecified): in assay [2], a half-maximal effect (EC50) was put at 50 µM.
For `O=C(/C=C/c1ccccc1)NC(NC(=S)Nc1ccccn1)C(Br)(Br)Br` (stereo unspecified), it took 51 µM to reach a half-maximal effect in assay [2] (EC50).
Turning to `O=C(/C=C/c1ccccc1)NC1CSC(Nc2ccccn2)=N1` (stereo unspecified), in assay [3], the EC50 result is reported as “Not Active”.
Turning to `O=C(/C=C/c1ccccc1)NC(NC(=S)Nc1cccc2cccnc12)C(Cl)(Cl)Cl` (stereo unspecified) [SALUBRINAL], in assay [2], it took 15 µM to reach a half-maximal effect (EC50).
